The record followed here is ChEMBL document CHEMBL1143602, “Evaluation of 8-arylsulfanyl, 8-arylsulfoxyl, and 8-arylsulfonyl adenine derivatives as inhibitors of the heat shock protein 90” (J Med Chem, 2005).

In assay [1] the test system is RPTEC. In words: Inhibitory concentration of compound against human renal proximal tubular epithelial cells (RPTEC) was determined. The assay is classed as functional, cell-based. In short, it runs like this: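 Pre-seeded normal human renal proximal tubular epithelial cells were equilibrated 3 h at 37 °C, 5% CO2, then given fresh medium. Cells were treated with drug or DMSO for 72 h.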

Another assay concerns SK-BR-3. In words: Inhibitory concentration against SKBr3 cell line. The assay is classed as functional, cell-based. The note with it: Homo sapiens. A digest of the protocol:
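Sulforhodamine B growth assay in SKBr3 cells grown in DME:F12 with 10% FBS at 37 °C, 5% CO2, attached overnight. Drug or DMSO was added in triplicate and serially diluted 1:1. Cells were grown 72 h, fixed with TCA and stained with 0.4% SRB.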

Assay [2] concerns the target T1, Heat shock protein HSP 90-alpha (Homo sapiens, UniProt P07900). In words: Effective concentration of compound against heat shock protein HSP90 determined in normal heart cells.
Assay [3] deals with T1, Heat shock protein HSP 90-alpha. In words: Effective concentration of compound against heat shock protein HSP90 determined in normal lung cells.
In assay [4] the target is Heat shock protein HSP 90-alpha (Mus musculus, UniProt P07901). In words: Displacement of 5 nM GM-BODIPY from mouse heat shock protein HSP90-alpha.
The target of assay [5] is T1, Heat shock protein HSP 90-alpha. In words: Effective concentration against heat shock protein HSP90-alpha in SKBr3 cells. The assay is classed as functional, cell-based.
The target is the same in assay [6]. In words: Effective concentration of compound against heat shock protein HSP90 determined in normal brain cells.
For assay [7], the system named is RPTEC. In words: Selective inhibition for renal proximal tubular epithelial cells (RPTEC) to that of SKBr3 cells. The format is functional, Homo sapiens.
In the next assay the target is Heat shock protein HSP90 (Homo sapiens, UniProt P07900+P08238). In words: Inhibition of Hsp90 protein as degradation of HER2 kinase in SKBr3 cells. The assay is classed as functional, cell-based.
In assay [8] the target is T1, Heat shock protein HSP 90-alpha. In words: Effective concentration against heat shock protein HSP90-alpha in MDA-MB-468 cells. The format is functional, cell-based.

pEC50, pIC50: −log10 of the molar value. Where “and” joins values, the source holds several entries; their conditions need not be identical. Identical values can stand only once.

As usually defined, the pIC50 is −log10 of the IC50, conventionally taken in molar units. High values mean a small IC50, low ones a large IC50. Broadly, the pEC50 is the EC50 on a negative log10 scale, so that one unit is a factor of ten. A higher pEC50 goes with a small EC50. Usually IC50 stands for the midpoint of a concentration-inhibition curve.

Take `C#CCCCn1c(Sc2cc(OC)ccc2I)nc2c(N)ncnc21`: the pIC50 with RPTEC [1] is 5.48; in the assay with SK-BR-3, 6.24. The pEC50 was 4.57 in assay [2]; 4.53 in assay [3]; 7.30 in [4]; 7.52 in [5]; 4.52 in assay [6].

`C#CCCCn1c(Sc2cc(OC)ccc2Br)nc2c(N)ncnc21` displayed a Selectivity in the assay with RPTEC [7] of 7.4. Further, the pIC50 in the assay with RPTEC [1] is 5.09; in the assay with SK-BR-3, 5.96. In addition, at Heat shock protein HSP90, the IC50 amounted to 1.45 µM. The pEC50 was 4.53 in [2]; 4.56 in [3]; 7.15 in assay [4]; 6.89 in assay [5]; 4.84 in [6].

As for `C#CCCCn1c(Sc2cc(OC)c(OC)c(OC)c2)nc2c(N)ncnc21`, the Selectivity in the assay on RPTEC [7] is 4.4. For the same compound, the pIC50 in the assay on RPTEC [1] is 3.92; in the assay on SK-BR-3 it was 4.57. The compound also registered an IC50 against Heat shock protein HSP90 of 22.3 µM. The pEC50 in assay [4] was 5.82; in assay [5], 5.38; in assay [8], 5.55.

Regarding `C#CCCCn1c(Sc2cc(OC)ccc2OC)nc2c(N)ncnc21`, in the assay on RPTEC [7], the Selectivity was 16.5. In addition, the values for the pIC50 in the assay on RPTEC [1] and with SK-BR-3 were 4.50 and 5.72, respectively. At Heat shock protein HSP90, this compound returned an IC50 of 3.2 µM. Moreover, the negative logarithm of the EC50 (pEC50) in assay [2] was 4.18; in [3], under 4.12; in assay [4], 6.72; in assay [5] it was 6.80; in [6] it was 4.52.

As to `C#CCCCn1c(Sc2cc3c(cc2Br)OCO3)nc2c(N)ncnc21`, in the assay on RPTEC [7], the Selectivity worked out at 20.5. Besides, the pIC50 was 5.39 in the assay on RPTEC [1] and 6.70 in the assay with SK-BR-3. Also, the IC50 at Heat shock protein HSP90 was 0.3 µM. Further, the pEC50 in assay [2] is 4.19; in assay [3], 4.83; in [4] it was 7.52; in assay [5], 7.70; in assay [6] it was 4.40.

In turn, `C#CCCCn1c(Sc2cc(OC)c(OC)c(OC)c2)nc2c(N)nc(F)nc21` had a pIC50 in the assay with SK-BR-3 of 4.74. This compound also had a half-maximal inhibitory concentration (IC50) on Heat shock protein HSP90 of 20.9 µM. Besides, the figures for the pEC50 in assay [4], in assay [5] and in [8] were 5.82, 5.70 and 5.66, respectively.

Regarding `COc1cc(Cc2nc3c(N)ncnc3n2CCOC(C)C)cc(OC)c1OC`, the Selectivity in the assay on RPTEC [7] is reported as over 100. The negative-log IC50 (pIC50) in the assay with RPTEC [1] was under 3.70; in the assay with SK-BR-3, 4.15. The IC50 against Heat shock protein HSP90 turned out to be 28.7 µM. In addition, the pEC50 in assay [5] was 5.29 and 5.44; in assay [8], 5.24.
